Measurements from ChEMBL document CHEMBL3526070, “Mass balance study of [¹⁴C]eribulin in patients with advanced solid tumors” (Drug Metab Dispos, 2012).

Legend:
Homo sapiens [1] = assay: Toxicity against cancer patient assessed as severe adverse event at 80 uCi, iv administered as bolus infusion for 2 to 5 mins; format: organism-based; conditions: in vivo
Homo sapiens [2] = assay: Dose-normalized AUC (0 to t) in cancer patient plasma assessed as total radioactivity at 2 mg, iv administered as bolus infusion for 2 to 5 mins by LC-MS/MS analysis/liquid scintillation counting; format: ADME, organism-based; conditions: in vivo
Summary of the method: (§1)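 Six patients with advanced solid tumours got one ~2 mg (~80 µCi) 14C-eribulin IV bolus over 2-5 min. Venous blood was drawn into lithium heparin pre-dose, at end of infusion and 5 min-168 h after, then spun 2,000 g, 4 °C, 15 min. Plasma was counted in duplicate by LSC with quench correction. Non-compartmental analysis; dose-normalised values use actual administered dose.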

Homo sapiens [3] = assay: Dose-normalized AUC (0 to infinity) in cancer patient plasma assessed as total radioactivity at 2 mg, iv administered as bolus infusion for 2 to 5 mins by LC-MS/MS analysis/liquid scintillation counting; format: ADME, organism-based; conditions: in vivo; summary of the method: as §1
Homo sapiens [4] = assay: Toxicity against cancer patient assessed as mortality at 80 uCi, iv administered as bolus infusion for 2 to 5 mins; format: organism-based; conditions: in vivo
Homo sapiens [5] = assay: Terminal half life in cancer patient assessed as total radioactivity at 2 mg, iv administered as bolus infusion for 2 to 5 mins by LC-MS/MS analysis/liquid scintillation counting; format: ADME, organism-based; conditions: in vivo; summary of the method: as §1
[6] = Drug excretion in cancer patient urine at 80 uCi, iv administered as bolus infusion for 2 to 5 mins after 312 hrs by liquid scintillation counting; format: ADME, organism-based; conditions: human, in vivo
Summary of the method: (§2)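 Patients had one ~2 mg (~80 µCi) 14C-eribulin IV bolus over 2-5 min. Urine was pooled over 6 h periods to 48 h, then every 24 h. All faeces were collected and homogenised. Collection ran to day 8, or longer until daily recovery was <1% of administered activity (faeces up to 312 h). Faeces were solubilised and decolourised, then LSC counted with quench correction, as percentage of administered activity.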

Homo sapiens [7] = assay: AUC (0 to t) in cancer patient assessed as total radioactivity at 2 mg, iv administered as bolus infusion for 2 to 5 mins by LC-MS/MS analysis/liquid scintillation counting; format: ADME, organism-based, Plasma; conditions: in vivo; summary of the method: as §1
Homo sapiens [8] = assay: Dose-normalized Cmax in cancer patient plasma assessed as total radioactivity at 2 mg, iv administered as bolus infusion for 2 to 5 mins by LC-MS/MS analysis/liquid scintillation counting; format: ADME, organism-based; conditions: in vivo; summary of the method: as §1
[9] = Drug excretion in cancer patient feces at 80 uCi, iv administered as bolus infusion for 2 to 5 mins after 312 hrs by liquid scintillation counting; format: ADME, organism-based; conditions: human, in vivo; summary of the method: as §2
Homo sapiens [10] = assay: AUC (0 to infinity) in cancer patient assessed as total radioactivity at 2 mg, iv administered as bolus infusion for 2 to 5 mins by LC-MS/MS analysis/liquid scintillation counting; format: ADME, organism-based, Plasma; design: dose 2 mg, time infinity, route intravenous; conditions: in vivo; summary of the method: as §1
[11] = Drug excretion in cancer patient feces at 80 uCi, iv administered as bolus infusion for 2 to 5 mins after 168 hrs by liquid scintillation counting; format: ADME, organism-based; conditions: human, in vivo; summary of the method: as §2
[12] = Drug excretion in cancer patient urine at 80 uCi, iv administered as bolus infusion for 2 to 5 mins after 168 hrs by liquid scintillation counting; format: ADME, organism-based; conditions: human, in vivo; summary of the method: as §2
Homo sapiens [13] = assay: Cmax in cancer patient plasma assessed as total radioactivity at 2 mg, iv administered as bolus infusion for 2 to 5 mins by LC-MS/MS analysis/liquid scintillation counting; format: ADME, organism-based; design: dose 2 mg, route intravenous; conditions: in vivo; summary of the method: as §1
[14] = Terminal half life in breast cancer patient; format: ADME, organism-based; conditions: human, in vivo; read-out: beta t1/2 (converted)
[15] = Renal clearance in cancer patient at 2 mg, iv administered as bolus infusion for 2 to 5 mins by LC-MS/MS analysis; format: ADME, organism-based, Kidney; conditions: human, in vivo
Summary of the method: (§3)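 Six patients with advanced solid tumours received a single ~2 mg (~80 µCi) 14C-eribulin IV bolus over 2-5 min. Plasma was sampled from pre-dose to 168 h after end of infusion, using lithium-heparin tubes centrifuged at 4 °C. Eribulin was quantified by validated LC-MS/MS (m/z 730→712) and corrected ×2.03 for total eribulin. CL, CLr and Vz came from non-compartmental analysis. Values are mean ± SD, n=6.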

[16] = Drug excretion in patient urine assessed as unchanged compound level at 0.25 to 1.4 mg/m2 administered 1 hr, iv infusion after 72 hrs; format: ADME, organism-based; conditions: human, read-out: Drug excretion
Homo sapiens [17] = assay: Dose-normalized Cmax in cancer patient plasma at 2 mg, iv administered as bolus infusion for 2 to 5 mins by LC-MS/MS analysis/liquid scintillation counting; format: ADME, organism-based; conditions: in vivo
Summary of the method: (§4)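 Single ~2 mg (~80 µCi) 14C-eribulin IV bolus over 2-5 min in 6 cancer patients; actual doses were 1.75-3.01 mg. Plasma eribulin was measured by LC-MS/MS and total radioactivity by liquid scintillation counting with quench correction. Cmax, AUC0-t and AUC0-∞ came from non-compartmental analysis and were divided by the actual dose. TRA AUC0-∞ used n=5.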

Homo sapiens [18] = assay: Dose-normalized AUC (0 to infinity) in cancer patient plasma at 2 mg, iv administered as bolus infusion for 2 to 5 mins by LC-MS/MS analysis/liquid scintillation counting; format: ADME, organism-based; conditions: in vivo; summary of the method: as §4
Homo sapiens [19] = assay: Apparent volume of distribution in the terminal phase in cancer patient at 2 mg, iv administered as bolus infusion for 2 to 5 mins by LC-MS/MS analysis; format: ADME, organism-based; conditions: in vivo; summary of the method: as §3
Homo sapiens [20] = assay: Drug excretion in cancer patient treated with [14C]eribulin acetate at 2 mg, iv administered as bolus infusion for 2 to 5 mins after 312 hrs by LC-MS/MS analysis; format: ADME, organism-based; conditions: in vivo
Summary of the method: (§5)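 Patients got a ~2 mg (~80 µCi) 14C-eribulin IV bolus over 2-5 min. Urine was collected in 6 h periods to 48 h, then in 24 h periods. All faeces were collected and homogenised until daily recovery was <1% of dose; four patients continued to 312 h. Unchanged eribulin was measured by LC-MS/MS (faeces 0.1–25 µg/g) and total radioactivity by LSC. Results are % of the administered dose, mean ± SD.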

[21] = Drug excretion in patient urine assessed as unchanged compound at 0.25 to 4 mg/m2 administered 1 hr, iv infusion every 21 days after 72 hrs; format: ADME, organism-based; conditions: human, read-out: Drug excretion
Homo sapiens [22] = assay: Dose-normalized AUC (0 to t) in cancer patient plasma at 2 mg, iv administered as bolus infusion for 2 to 5 mins by LC-MS/MS analysis/liquid scintillation counting; format: ADME, organism-based; conditions: in vivo; summary of the method: as §4
Homo sapiens [23] = assay: Drug excretion in cancer patient treated with [14C]eribulin acetate at 2 mg, iv administered as bolus infusion for 2 to 5 mins after 168 hrs by LC-MS/MS analysis; format: ADME, organism-based; conditions: in vivo; summary of the method: as §5
[24] = Clearance in cancer patient at 2 mg, iv administered as bolus infusion for 2 to 5 mins by LC-MS/MS analysis; format: ADME, organism-based; conditions: human, in vivo; summary of the method: as §3

**Q.** What does the source list for C=C1C[C@@H]2CC[C@@]34C[C@H]5O[C@H]6[C@@H](O3)[C@H]3O[C@H](CC[C@@H]3O[C@H]6[C@H]5O4)CC(=O)C[C@@H]3[C@@H](OC)[C@@H](C[C@H](O)CN)O[C@H]3C[C@H]3O[C@@H](CC[C@@H]1O2)C[C@@H](C)C3=C.CC(=O)O?
**A.** Activity (Homo sapiens [1]): Non-toxic; AUCt/dose (Homo sapiens [2]): 269 ngequiv.hr/ml/mg; AUC/dose (Homo sapiens [3]): 357 ngequiv.hr/ml/mg; Activity (Homo sapiens [4]): Non-toxic; beta t1/2 (Homo sapiens [5]): 42.3 h; Drug excretion [6]: 8.9%; AUCt (Homo sapiens [7]): 568 ng.Eq.hr/ml; Cmax/dose (Homo sapiens [8]): 224 ngequiv/ml/mg; Drug excretion [9]: 81.5%; AUC (Homo sapiens [10]): 753 ng.Eq.hr/ml; Drug excretion [11]: 77.6%; Drug excretion [12]: 8.9%; Cmax (Homo sapiens [13]): 449 ng.Eq/ml

**Q.** With C=C1C[C@@H]2CC[C@@]34C[C@H]5O[C@H]6[C@@H](O3)[C@H]3O[C@H](CC[C@@H]3O[C@H]6[C@H]5O4)CC(=O)C[C@@H]3[C@@H](OC)[C@@H](C[C@H](O)CN)O[C@H]3C[C@H]3O[C@@H](CC[C@@H]1O2)C[C@@H](C)C3=C.CS(=O)(=O)O [ERIBULIN MESYLATE] as the compound, how does the half-life [14] read?
**A.** 36 h

**Q.** And the CL renal [15]?
**A.** 5 mL/min

**Q.** What about the dose excreted at 72 h [16] of the same compound?
**A.** 5%

**Q.** And the Cmax/dose (Homo sapiens [17])?
**A.** 222 ng/mL/mg

**Q.** And the AUC/dose (Homo sapiens [18])?
**A.** 328 ng·h/mL/mg

**Q.** What about the Vz/F (Homo sapiens [19]) of the same compound?
**A.** 247 L

**Q.** What about the Drug excretion (Homo sapiens [20]) of the same compound?
**A.** 68.6%

**Q.** And the dose excreted at 72 h [21]?
**A.** 7%

**Q.** And the AUCt/dose (Homo sapiens [22])?
**A.** 301 ng·h/mL/mg

**Q.** What about the Drug excretion (Homo sapiens [23]) of the same compound?
**A.** 68%

**Q.** And the clearance [24]?
**A.** 65.5 mL/min
